Broadly, the half-life is the time in which the quantity being followed falls by half. A low value points to rapid decline. As a reminder, the EC50 is the concentration at which the effect is half-maximal. Usually bioavailability stands for dose-corrected exposure relative to a reference, in per cent. The low end stands for little systemic uptake, the high end for much systemic uptake. As a reminder, the Ki is the equilibrium dissociation constant of an inhibitor or competing ligand from its target. Lower therefore signals higher affinity.

Active and inactive are the calls of the source. No cut-off for these calls is given here. Bounds are passed on as bounds.

Series [1] is described as follows: Half-life was measured in (in vitro) dog liver slice experiments. Type of series: ADME, Canis lupus familiaris. As to conditions: dog liver slices. The essentials:
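Compounds at a final 12 μg/mL were incubated with dog liver slices at 37 °C for times up to 24 h. Medium was removed and frozen, then parent compound was quantified by HPLC. Half-life and % remaining at 24 h were reported.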

In series [2] the test system is IMR-32. Briefly: Concentration required to elicit ganglionic receptors measured using [86Rb+] flux functional assay in a human neuroblastoma-derived IMR-32 cell line. In kind it is cell-based. A digest of the protocol:
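Ganglionic-type (α3-containing) receptor function assessed as 86Rb+ flux in human neuroblastoma IMR-32 cells; EC50 reported as mean ± SEM, n = 3–5.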

Series [3] can be described thus: Oral bioavailability in dog. In kind it is ADME, organism-based, Canis lupus familiaris. The note with it: in vivo. The essentials:
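Fasted beagle dogs (n = 3–6) received 500 nmol/kg by oral gavage or slow iv bolus. Jugular plasma was sampled over 8 h, and parent drug was measured by reverse-phase HPLC. Bioavailability is reported as mean ± SEM.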

For series [4], the target named is Neuronal acetylcholine receptor subunit alpha-7 (Homo sapiens, UniProt P36544). Briefly: Bindind affinity value obtained by measuring the displacement of radioligand [125I]alpha-bungarotoxin from K-28 cells stably express human Nicotinic acetylcholine receptor alpha7. Type of series: cell-based.
Neuronal acetylcholine receptor subunit alpha-7, sequence (P36544 whole entry): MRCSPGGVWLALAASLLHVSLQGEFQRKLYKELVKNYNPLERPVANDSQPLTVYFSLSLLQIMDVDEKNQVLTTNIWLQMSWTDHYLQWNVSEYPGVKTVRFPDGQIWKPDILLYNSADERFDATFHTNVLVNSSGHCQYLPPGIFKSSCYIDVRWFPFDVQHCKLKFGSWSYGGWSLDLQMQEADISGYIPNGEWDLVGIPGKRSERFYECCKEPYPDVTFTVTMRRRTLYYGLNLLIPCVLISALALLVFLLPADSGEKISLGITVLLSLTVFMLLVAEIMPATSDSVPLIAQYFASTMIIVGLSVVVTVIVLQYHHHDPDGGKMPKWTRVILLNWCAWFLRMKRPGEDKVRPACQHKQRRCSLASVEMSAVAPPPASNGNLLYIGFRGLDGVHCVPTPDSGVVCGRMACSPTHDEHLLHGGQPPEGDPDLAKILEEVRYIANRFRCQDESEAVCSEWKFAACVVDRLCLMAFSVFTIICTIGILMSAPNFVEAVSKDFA
Series [5] is described as follows: Half-life was measured in (in vitro) dog liver slice experiments following intravenous administration to dogs. In kind it is ADME, organism-based, Canis lupus familiaris. As to conditions: in vivo. The essentials:
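Beagle dogs were fasted overnight, with water available. They received 500 nmol/kg as a slow iv bolus into the saphenous vein. Jugular blood was sampled over 8 h, and plasma parent drug was measured by reverse-phase HPLC (electrochemical or derivatization/fluorescence detection).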

In series [6] the test system is IMR-32. Briefly: The maximal efficacy relative to 100 uM nicotine. Type of series: functional, Homo sapiens.
Series [7] concerns the target Neuronal acetylcholine receptor. Briefly: Binding affinity value obtained by measuring the displacement of radioligand [3H](-)-cytisine from whole rat brain Nicotinic acetylcholine receptor.
Series [8] has the same target. As to the kind of experiment: Binding affinity value obtained by measuring the displacement of radioligand [3H](-)-cytisine from a preparation of whole rat brain.
Series [9] concerns Mus musculus. As to the kind of experiment: Minimum dose of the drug (intraperitoneal) required for elicited a statistically significant response in seizure assay. In kind it is functional.
Series [10] deals with Mus musculus. Briefly: Minimum dose of the drug (intraperitoneal) required that elicited a statistically significant response in mouse inhibitory avoidance assay. In kind it is functional. A digest of the protocol:
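Mice were dosed ip 15 min before training in a dark-light chamber, where entering the dark side was paired with a mild foot shock. The index of memory was latency to enter the dark chamber in a later test session.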

Series [11] relates to Mus musculus. As to the kind of experiment: Minimum dose of the drug (intraperitoneal) required for elicited a statistically significant response in hypothermia assay. Type of series: functional. A digest of the protocol:
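Body temperature was taken by rectal probe inserted 3 cm, about 20 min after ip injection. The same mice had just completed a 15-min open-field activity session.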

Series [12] has as its system Mus musculus. Briefly: Minimum dose of the drug (intraperitoneal) required elicited a statistically significant response in locomotor activity assay; No significant effect at (0.0062-6.2) dose range. Type of series: functional, organism-based.

For the molecule `Cc1ncccc1OC[C@H]1CCCN1`, the half-life in [1] is greater than 24 h; in series [5] it was 1.4 h. In [2], a half-maximal response (EC50) required 50 µM. In addition, in series [3], the bioavailability was determined as 66%. This molecule also registered a Ki in series [4] greater than 10 µM. The same molecule yielded a Max in [6] of 11%.

Turning to `Cc1ncccc1OC[C@H]1CCCN1C`, the half-life was 8.5 h in series [1] and 0.61 h in [5]. In series [3], this molecule gave a bioavailability of 4.9%. Also, the values for the Ki in series [4] and in series [7] were greater than 10 µM and 3 µM, respectively.

Regarding `CN1CCC[C@H]1COc1cccnc1`, the EC50 in series [2] was 63 µM. Moreover, the inhibition constant (Ki) worked out at 1.53 µM in [4] and 0.00028 µM in series [8]. Besides, the Max in series [6] is recorded as 100%.

In the case of `Cc1ncccc1OC[C@@H]1CCCN1C`, the half-life in series [1] is 9 h; in series [5], 0.31 h. In addition, in series [2], a half-maximal response (EC50) required 25 µM. The same molecule registered a bioavailability in series [3] of 5.8%. Further, the Ki in series [4] was greater than 10 µM. The molecule further registered a Max in [6] of 29%.

Consider `Cc1cc([C@@H]2CCCN2C)on1` [ABT-418], for which the half-life in series [1] was 3 h; in [5], 0.21 h. In series [2], the EC50 came to 64 µM. For the same molecule, the bioavailability in series [3] amounted to 1.2%. In [4], this molecule gave an inhibition constant Ki of 4.05 µM. Further, the EDmin in series [9] came out at 62 µM/kg; in [10], 0.062 µM/kg; in series [11] it was 19 µM/kg. In series [6], this molecule yielded a Max of 85%.

In the case of `CN1CCC[C@H]1c1cccnc1` [NICOTINE], the EDmin was determined as 41 µM/kg in series [9], 0.62 µM/kg in [10] and 6.2 µM/kg in series [11]. This molecule also registered a Max in [6] of 100%.

Turning to `Cc1ncccc1OC[C@@H]1CCCN1` [POZANICLINE], the values for the half-life in series [1] and in [5] were greater than 24 h and 1.6 h, respectively. In [2], this molecule had an EC50 of 150 µM. The same molecule registered a bioavailability in [3] of 61.5%. Moreover, the Ki in series [4] is greater than 10 µM. Besides, the results for the EDmin in series [9], in series [10] and in [11] were 774 µM/kg, 0.62 µM/kg and greater than 62 µM/kg, respectively. The same molecule yielded a Max in [6] of 8%. Besides, in series [12], the EDmin entry is “inactive”.
